Results pooled from the literature.
Compare with care: the assays were run in different laboratories.
Target: Calcium/calmodulin-dependent protein kinase type II subunit delta (CAMK2D, Homo sapiens, UniProt Q13557)

CC(C)(C)c1nc(-c2cccc(NS(=O)(=O)c3c(F)cccc3F)c2F)c(-c2ccnc(N)n2)s1  remaining activity (enzyme activity, inhibitor, radiometric; 1 µM): 97%
O=C1NC(c2ccccn2)Sc2ccccc21 (stereo not shown)  remaining binding (cell-free assay, competition with immobilised ligand; 1 µM): 75%
COc1cc2ncnc(Nc3ccc(Oc4ccccc4)cc3C)c2cc1OC  inhibition (enzyme activity, inhibitor; 1 µM): 4%
O=C1NC(=O)c2cc(Nc3ccc(F)cc3)c(Nc3ccc(F)cc3)cc21  remaining signal (cell-free assay; 0.5 µM): 97.9%
CC(C)(O)[C@H]1CC[C@H](Nc2ccc3ncc(-c4cccc(C(F)(F)F)c4)n3n2)CC1  remaining activity (enzyme activity, inhibitor; 1 µM): 81.8%
COc1cccc(CNC(=O)c2nc3scc(COCc4ccc(C(=O)O)cc4)c3c(=O)[nH]2)c1  remaining binding (cell-free assay, competition with immobilised ligand; 1 µM): 100%
CCCOc1ccc(OC)c(F)c1C(=O)c1ccc(C(=O)N[C@@H]2CNC[C@H]2NC(=O)c2ccc3[nH]ncc3c2)cc1  remaining activity (enzyme activity, inhibitor; 10 µM): 53%
CC/C(=N\NC(=O)NCc1cccc(O)c1)c1ccc(O)c(C)c1O  inhibition (enzyme activity, inhibitor; 0.1 µM): -4.9%
CNCc1ccccc1-c1csc([C@H](C)Nc2nc(C)nc3cc(OC)c(OC)cc23)c1  remaining binding (cell-free assay, competition with immobilised ligand; 1 µM): 97%
CCN1CCN(Cc2ccc(NC(=O)c3ccc(C)c(Oc4ccnc5[nH]ccc45)c3)cc2C(F)(F)F)CC1  inhibition (target engagement in cells, inhibitor, chemoproteomics; Huh-7; 1 µM): -12%
COc1cc(Cl)c(C(=O)N[C@@H](CN[C@H]2CC[C@@H](N)CC2)Cc2ccc(C#N)cc2)cc1-c1ccc(CN[C@H](C)c2ccc(C)cc2)o1  remaining activity (enzyme activity, inhibitor; 1 µM): 100%
Nc1c(C(=O)NCc2ccc(C(=O)NCCCC3CCCCC3)cc2)cnn1-c1ccccc1  remaining binding (cell-free assay, competition with immobilised ligand; 0.1 µM): 100%
Cc1ccc(NC(=O)c2ccc(C)c(C(F)(F)F)c2)cc1C#Cc1nn(C2CCC(O)CC2)c2ncnc(N)c12 (stereo not shown)  remaining signal (cell-free assay; 10 µM): 89%
CNC(=O)c1cc(Oc2ccc(NC(=O)Nc3ccc(Cl)c(C(F)(F)F)c3)cc2)ccn1  inhibition (enzyme activity, inhibitor; 10 µM): 79%
COc1ccc2c(c1)O[C@H](c1ccc(OC)c(OC)c1)C[C@@H]2NC(=O)C1(c2ccc3c(c2)OC(F)(F)O3)CC1  remaining binding (cell-free assay, competition with immobilised ligand; 1 µM): 100%
Cc1ccc(Nc2nccc(N(C)c3ccc4c(C)n(C)nc4c3)n2)cc1S(N)(=O)=O  inhibition (enzyme activity, inhibitor; 10 µM): 66%
NS(=O)(=O)c1cc(NC(=O)C2(c3ccccc3Cl)CC2)ccc1Oc1cccc(Cl)c1  remaining binding (cell-free assay, competition with immobilised ligand; 1 µM): 100%
CCCS(=O)(=O)Nc1ccc(F)c(C(=O)c2c[nH]c3ncc(-c4ccc(Cl)cc4)cc23)c1F  inhibition (enzyme activity, inhibitor; 1 µM): < 10%
CC1=C(C#N)[C@@H](c2ccc3[nH]nc(C)c3c2)C(C#N)=C(c2ccc(Cl)cc2)N1  remaining binding (cell-free assay, competition with immobilised ligand; 1 µM): 82.1%
Nc1ncnc2occ(-c3ccc(NC(=O)Nc4cc(C(F)(F)F)ccc4F)cc3)c12  remaining signal (cell-free assay, inhibitor; 20 µM): 94%
CCCCNc1ncc2c(-c3ccc(F)cc3)nn(C[C@H]3CC[C@H](N)CC3)c2n1  inhibition (target engagement in cells, inhibitor, chemoproteomics; 20 mM): 44.3%
Cc1sc(C(=O)NC2COC2)cc1-n1cc(NC(=O)Nc2c(F)cccc2Cl)cn1  remaining activity (enzyme activity, inhibitor; 10 µM): 91.3%
CCN(CC)CCNC(=O)c1c(C)[nH]c(/C=C2\C(=O)Nc3ccc(F)cc32)c1C  inhibition (enzyme activity, inhibitor; 10 µM): 96%
Cc1ccc(C(=O)NCc2ccsc2)cc1C#Cc1cn(C(C)C)c2ncnc(N)c12  activity vs control (enzyme activity, inhibitor; 1 µM): 102%
C#Cc1cccc(Nc2ncnc3cc(OCCOC)c(OCCOC)cc23)c1  remaining signal (cell-free assay; 0.5 µM): 95.1%
CSc1cccnc1N1CCN(Cc2nc3ccccc3[nH]2)CC1  remaining binding (cell-free assay, competition with immobilised ligand; 1 µM): 100%
N#CCCc1ccc2c(c1)-c1[nH]c3ccc([N+](=O)[O-])cc3c1CC(=O)N2  remaining signal (cell-free assay; 0.5 µM): 57.8%
COc1cccc2c(NCc3ccccc3)nc(-n3c(N)nc4ccccc43)nc12  inhibition (target engagement in cells, inhibitor, chemoproteomics; 20 mM): -14.3%
